Results reported in ChEMBL document CHEMBL1131215, “Anhydrolide macrolides. 1. Synthesis and antibacterial activity of 2,3-anhydro-6-O-methyl 11,12-carbamate erythromycin A analogues” (1998).
In brackets after ≈: the same amount, converted by molar mass.

Columns and labels:
Type in all cases: functional
Staphylococcus aureus [1] = assay: In vivo antibacterial activity in mice infected with Staphylococcus aureus NCTC-10649M.
Streptococcus pneumoniae [2] = assay: In vitro antibacterial activity against ATCC 6303 strain of Streptococcus pneumoniae; conditions: Streptococcus pneumoniae, ATCC 6303
Method in brief: (§1)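 MIC determined by standard agar dilution; values in μg/mL.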

Streptococcus pneumoniae [3] = assay: In vivo antibacterial activity in mice infected with Streptococcus pneumoniae ATCC 6303
Streptococcus pyogenes [4] = assay: In vitro antibacterial activity against 930 strain of Streptococcus pyogenes; conditions: Streptococcus pyogenes; method in brief: as §1
Mus musculus [5] = assay: Effective dose when administered orally in mice infected with Streptococcus pneumoniae ATCC 6303; conditions: po
Method in brief: (§2)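 Mice infected intraperitoneally with 1000 × LD₅₀ (S. aureus) or […] × LD₅₀ (S. pneumoniae). Compound given orally (po) or subcutaneously (sc) at 1 and 5 h post-infection. ED₅₀ expressed in mg/kg/day with 95% confidence interval.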

Staphylococcus aureus [6] = assay: In vitro antibacterial activity against 6538P strain of Staphylococcus aureus; conditions: Staphylococcus aureus; method in brief: as §1
Streptococcus pneumoniae [7] = assay: In vitro antibacterial activity against 5979 strain of Streptococcus pneumoniae; method in brief: as §1
Haemophilus influenzae = assay: In vitro antibacterial activity against DILL strain of Haemophilus influenzae.; method in brief: as §1
Streptococcus pyogenes [8] = assay: In vitro antibacterial activity against PIU 2548 strain of Streptococcus pyogenes; conditions: Streptococcus pyogenes; method in brief: as §1
[9] = In vitro antibacterial activity against A-5278 strain of Staphylococcus aureus; conditions: Staphylococcus aureus; method in brief: as §1
Staphylococcus aureus [10] = assay: In vitro antibacterial activity against A5177 strain of Staphylococcus aureus; conditions: Staphylococcus aureus; method in brief: as §1
Streptococcus pneumoniae [11] = assay: In vitro antibacterial activity against 5649 strain of Streptococcus pneumoniae; conditions: Streptococcus pneumoniae; method in brief: as §1
Mus musculus [12] = assay: Effective dose when administered orally in mice infected with Staphylococcus aureus NCTC-10649M.; conditions: po; method in brief: as §2
Mus musculus [13] = assay: Effective dose when administered subcutaneously in mice infected with Staphylococcus aureus NCTC-10649M.; conditions: sc; method in brief: as §2
Mus musculus [14] = assay: Effective dose when administered subcutaneously in mice infected with Streptococcus pneumoniae ATCC 6303; conditions: sc; method in brief: as §2

Compound	MIC (Staphylococcus aureus [1]) [µg/mL]	MIC (Streptococcus pneumoniae [2]) [µg/mL]	MIC (Streptococcus pneumoniae [3]) [µg/mL]	MIC (Streptococcus pyogenes [4]) [µg/mL]	ED50 (Mus musculus [5]) [mg/kg/day]	MIC (Staphylococcus aureus [6]) [µg/mL]	MIC (Streptococcus pneumoniae [7]) [µg/mL]	MIC (Haemophilus influenzae) [µg/mL]	MIC (Streptococcus pyogenes [8]) [µg/mL]	MIC [9] [µg/mL]	MIC (Staphylococcus aureus [10]) [µg/mL]	MIC (Streptococcus pneumoniae [11]) [µg/mL]	ED50 (Mus musculus [12]) [mg/kg/day]	ED50 (Mus musculus [13]) [mg/kg/day]	ED50 (Mus musculus [14]) [mg/kg/day]
CC[C@H]1OC(=O)/C(C)=C/[C@H](C)[C@@H](O[C@@H]2O[C@H](C)C[C@H](N(C)C)[C@H]2O)[C@@](C)(OC)C[C@@H](C)C(=O)[C@H](C)[C@H]2N(CCc3ccc(F)cc3)C(=O)O[C@]12C	0.39 (≈ 0.542 µM)	0.125 (≈ 0.174 µM)	0.125 (≈ 0.174 µM)	25 (≈ 34.8 µM)	> 40	0.39 (≈ 0.542 µM)	32 (≈ 44.5 µM)	16 (≈ 22.3 µM)	0.39 (≈ 0.542 µM)	50 (≈ 69.6 µM)	0.39 (≈ 0.542 µM)	1 (≈ 1.39 µM)	> 100		
CC[C@H]1OC(=O)/C(C)=C/[C@H](C)[C@@H](O[C@@H]2O[C@H](C)C[C@H](N(C)C)[C@H]2O)[C@@](C)(OC)C[C@@H](C)C(=O)[C@H](C)[C@H]2N(CCCOc3ccc4ccccc4c3)C(=O)O[C@]12C		0.03 (≈ 0.0384 µM)		3.1 (≈ 3.97 µM)		0.2 (≈ 0.256 µM)	8 (≈ 10.2 µM)	64 (≈ 81.9 µM)	0.39 (≈ 0.499 µM)	25 (≈ 32 µM)	0.39 (≈ 0.499 µM)	2 (≈ 2.56 µM)			
CC[C@H]1OC(=O)/C(C)=C/[C@H](C)[C@@H](O[C@@H]2O[C@H](C)C[C@H](N(C)C)[C@H]2O)[C@@](C)(OC)C[C@@H](C)C(=O)[C@H](C)[C@H]2N(CC/C=C\c3ccc(Cl)cc3)C(=O)O[C@]12C		0.12 (≈ 0.158 µM)		3.1 (≈ 4.07 µM)		0.39 (≈ 0.512 µM)	8 (≈ 10.5 µM)	32 (≈ 42 µM)	0.2 (≈ 0.263 µM)	12.5 (≈ 16.4 µM)		1 (≈ 1.31 µM)			
CC[C@H]1OC(=O)/C(C)=C/[C@H](C)[C@@H](O[C@@H]2O[C@H](C)C[C@H](N(C)C)[C@H]2O)[C@@](C)(OC)C[C@@H](C)C(=O)[C@H](C)[C@H]2N(CCc3ccc([N+](=O)[O-])cc3)C(=O)O[C@]12C	0.1 (≈ 0.134 µM)	0.06 (≈ 0.0804 µM)	0.06 (≈ 0.0804 µM)	25 (≈ 33.5 µM)	> 20	0.1 (≈ 0.134 µM)	64 (≈ 85.8 µM)	16 (≈ 21.5 µM)	0.1 (≈ 0.134 µM)	50 (≈ 67 µM)	0.1 (≈ 0.134 µM)	1 (≈ 1.34 µM)	50.1	> 40	> 8
CC[C@H]1OC(=O)/C(C)=C/[C@H](C)[C@@H](O[C@@H]2O[C@H](C)C[C@H](N(C)C)[C@H]2O)[C@@](C)(OC)C[C@@H](C)C(=O)[C@H](C)[C@H]2N(CCc3cccs3)C(=O)O[C@]12C		0.125 (≈ 0.177 µM)		25 (≈ 35.4 µM)		0.39 (≈ 0.552 µM)	32 (≈ 45.3 µM)	16 (≈ 22.6 µM)	0.2 (≈ 0.283 µM)	50 (≈ 70.7 µM)	0.39 (≈ 0.552 µM)	0.5 (≈ 0.707 µM)			
CC[C@H]1OC(=O)/C(C)=C/[C@H](C)[C@@H](O[C@@H]2O[C@H](C)C[C@H](N(C)C)[C@H]2O)[C@@](C)(OC)C[C@@H](C)C(=O)[C@H](C)[C@H]2N(CCc3ccc(C)cc3)C(=O)O[C@]12C		0.015 (≈ 0.021 µM)		12.5 (≈ 17.5 µM)		0.39 (≈ 0.545 µM)	16 (≈ 22.4 µM)	16 (≈ 22.4 µM)	0.39 (≈ 0.545 µM)	25 (≈ 35 µM)	0.39 (≈ 0.545 µM)	0.25 (≈ 0.35 µM)			
CC[C@H]1OC(=O)/C(C)=C/[C@H](C)[C@@H](O[C@@H]2O[C@H](C)C[C@H](N(C)C)[C@H]2O)[C@@](C)(OC)C[C@@H](C)C2=NCCN3C(=O)O[C@@]1(C)[C@H]3[C@H]2C	0.05 (≈ 0.0804 µM)	0.25 (≈ 0.402 µM)	0.25 (≈ 0.402 µM)		8	0.78 (≈ 1.25 µM)		16 (≈ 25.7 µM)	0.2 (≈ 0.322 µM)		0.78 (≈ 1.25 µM)	1 (≈ 1.61 µM)	66.1	> 40	7.5
CC[C@H]1OC(=O)/C(C)=C/[C@H](C)[C@@H](O[C@@H]2O[C@H](C)C[C@H](N(C)C)[C@H]2O)[C@@](C)(OC)C[C@@H](C)C(=O)[C@H](C)[C@H]2N(CCc3cccc(C(F)(F)F)c3)C(=O)O[C@]12C		0.125 (≈ 0.163 µM)		6.2 (≈ 8.06 µM)		0.39 (≈ 0.507 µM)	16 (≈ 20.8 µM)	32 (≈ 41.6 µM)	0.78 (≈ 1.01 µM)	25 (≈ 32.5 µM)	0.78 (≈ 1.01 µM)	1 (≈ 1.3 µM)			
